Measurements from ChEMBL document CHEMBL3352815, “Indolinone based LRRK2 kinase inhibitors with a key hydrogen bond” (Bioorg Med Chem Lett, 2014).
One block for each compound: values may come before it.

Assays:
[1] = molecular target: T1, Leucine-rich repeat serine/threonine-protein kinase 2 (Homo sapiens, UniProt Q5S007); assay: Inhibition of recombinant LRRK2 (unknown origin) using gamma-32P-ATP assessed as LRRKtide substrate phosphorylation level at 10 uM by autoradiography; parameters: scale not given: the % may be the effect or the level left
Outline: (§1)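 In vitro LRRK2 kinase activity assay with a peptide substrate. Compound was tested at two concentrations, 10 and 1. Read-out is residual LRRK2 kinase activity, given as percent relative to control.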

[2] = molecular target: T1, Leucine-rich repeat serine/threonine-protein kinase 2; assay: Inhibition of recombinant LRRK2 (unknown origin) using gamma-32P-ATP assessed as LRRKtide substrate phosphorylation level at 1 uM by autoradiography; parameters: scale not given: the % may be the effect or the level left; outline: as §1
[3] = molecular target: T1, Leucine-rich repeat serine/threonine-protein kinase 2; assay: Inhibition of recombinant LRRK2 (unknown origin) using gamma-32P-ATP assessed as LRRKtide substrate phosphorylation level by autoradiography
[4] = molecular target: Interleukin-1 receptor-associated kinase 4 (Homo sapiens) (UniProt Q9NWZ3); assay: Inhibition of human recombinant IRAK4 expressed insect cells using Ulight-FLGFTYVAP substrate assessed as remaining enzyme activity at 1 uM after 90 mins relative to control
[5] = molecular target: Insulin receptor (Homo sapiens) (UniProt P06213); assay: Inhibition of human recombinant InsR using Ulight-Poly GAT[EAY(1:1:1)]n substrate assessed as remaining enzyme activity at 1 uM after 10 mins relative to control
[6] = molecular target: Vascular endothelial growth factor receptor 2 (Homo sapiens) (UniProt P35968); assay: Inhibition of human recombinant KDR kinase expressed Sf9 cells using Ulight-CAGAGAIETDKEYYTVKD substrate assessed as remaining enzyme activity at 1 uM after 60 mins relative to control
[7] = molecular target: Tyrosine-protein kinase Lck (Homo sapiens) (UniProt P06239); assay: Inhibition of human recombinant Lck kinase expressed insect cells using Ulight-Poly GAT[EAY(1:1:1)]n substrate assessed as remaining enzyme activity at 1 uM after 30 mins relative to control
[8] = molecular target: MAP kinase-activated protein kinase 2 (Homo sapiens) (UniProt P49137); assay: Inhibition of human recombinant MAPKAPK2 expressed Escherichia coli using CREBtide (CKRREILSRRPSYRK) substrate assessed as remaining enzyme activity at 1 uM after 15 mins relative to control
[9] = molecular target: MAP kinase-interacting serine/threonine-protein kinase 2 (Homo sapiens) (UniProt Q9HBH9); assay: Inhibition of human recombinant MNK2 expressed Sf21 cells using CREBtide (CKRREILSRRPSYRK) substrate assessed as remaining enzyme activity at 1 uM after 90 mins relative to control
[10] = molecular target: Serine/threonine-protein kinase 26 (Homo sapiens) (UniProt Q9P289); assay: Inhibition of human recombinant MST4 kinase using Ulight TM- PKC substrate assessed as remaining enzyme activity at 1 uM after 30 mins relative to control
[11] = molecular target: Serine/threonine-protein kinase Nek2 (Homo sapiens) (UniProt P51955); assay: Inhibition of human recombinant NEK2 expressed insect cells using Ulight-FLGFTYVAP substrate assessed as remaining enzyme activity at 1 uM after 60 mins relative to control
[12] = molecular target: 3-phosphoinositide-dependent protein kinase 1 (Homo sapiens) (UniProt O15530); assay: Inhibition of human recombinant PDK1 expressed insect cells using Ulight-FLGFTYVAP substrate assessed as remaining enzyme activity at 1 uM after 90 mins relative to control
[13] = molecular target: Serine/threonine-protein kinase PLK1 (Homo sapiens) (UniProt P53350); assay: Inhibition of human recombinant PLK1 using Ulight-FLGFTYVAP substrate assessed as remaining enzyme activity at 1 uM after 60 mins relative to control
[14] = molecular target: Rho-associated protein kinase 1 (Homo sapiens) (UniProt Q13464); assay: Inhibition of human recombinant ROCK1 using Ulight-RRRSLLE substrate assessed as remaining enzyme activity at 1 uM after 30 mins relative to control
[15] = molecular target: Serine/threonine-protein kinase Sgk1 (Homo sapiens) (UniProt O00141); assay: Inhibition of human recombinant SGK1 using Ulight-RRRSLLE substrate assessed as remaining enzyme activity at 1 uM after 30 mins relative to control
[16] = molecular target: Proto-oncogene tyrosine-protein kinase Src (Homo sapiens) (UniProt P12931); assay: Inhibition of human recombinant Src kinase expressed insect cells using Ulight-Poly GAT[EAY(1:1:1)]n substrate assessed as remaining enzyme activity at 1 uM after 10 mins relative to control
[17] = molecular target: Serine/threonine-protein kinase TAO2 (Homo sapiens) (UniProt Q9UL54); assay: Inhibition of human recombinant TAOK2 (TAO1) using Ulight-FLGFTYVAP substrate assessed as remaining enzyme activity at 1 uM after 60 mins relative to control
[18] = molecular target: High affinity nerve growth factor receptor (Homo sapiens) (UniProt P04629); assay: Inhibition of human recombinant TRKA expressed insect cells using Ulight-Poly GAT[EAY(1:1:1)]n substrate assessed as remaining enzyme activity at 1 uM after 10 mins relative to control
[19] = Toxicity in zebrafish embryo assessed as lethality at 30 uM after 120 hrs; format: organism-based, Danio rerio; conditions: in vivo, read-out: Activity
Outline: (§2)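 Zebrafish embryos kept in E3 medium at 28 °C; compound added at 24 hpf, with 1% DMSO embryos as control. Concentrations from 1 to 100 µM. Lethality recorded over time through 120 hpf, with phenotype also compared at 96 hpf.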

Danio rerio [20] = species on record: Danio rerio; assay: Toxicity in zebrafish embryo at below 10 uM after 24 hrs; format: organism-based; conditions: in vivo
Outline: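 Zebrafish embryos collected and kept in E3 medium at 28 °C. Compound added at 24 hpf, and phenotypes (growth, tail morphology) were compared at 96 hpf against control embryos in 1% DMSO. Lethality was followed over time up to 120 hpf across a concentration series.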

[21] = molecular target: Tyrosine-protein kinase ABL1 (Homo sapiens) (UniProt P00519); assay: Inhibition of human recombinant Abl kinase expressed insect cells using Ulight-TK peptide substrate assessed as remaining enzyme activity at 1 uM after 60 mins relative to control
[22] = molecular target: RAC-alpha serine/threonine-protein kinase (Homo sapiens) (UniProt P31749); assay: Inhibition of human recombinant Akt1/PKBalpha expressed insect cells using CKRREILSRRPSYRK substrate assessed as remaining enzyme activity at 1 uM after 60 mins relative to control
[23] = molecular target: Cyclin-dependent kinase 1/cyclin B1 (Homo sapiens) (UniProt P06493+P14635); assay: Inhibition of human recombinant CDC2/CDK1 (cycB) expressed insect cells using Ulight-CFFKNIVTPRTPPPSQGK-amide substrate assessed as remaining enzyme activity at 1 uM after 15 mins relative to control
[24] = molecular target: Cyclin-dependent kinase 2 (Homo sapiens) (UniProt P24941); assay: Inhibition of human recombinant CDK2 using Ulight-CFFKNIVTPRTPPPSQGK-amide substrate assessed as remaining enzyme activity at 1 uM after 30 mins relative to control
[25] = molecular target: Serine/threonine-protein kinase Chk1 (Homo sapiens) (UniProt O14757); assay: Inhibition of human recombinant CHK1 expressed insect cells using CREBtide (CKRREILSRRPSYRK) substrate assessed as remaining enzyme activity at 1 uM after 30 mins relative to control
[26] = molecular target: Serine/threonine-protein kinase Chk2 (Homo sapiens) (UniProt O96017); assay: Inhibition of human recombinant CHK2 expressed insect cells using CREBtide (CKRREILSRRPSYRK) substrate assessed as remaining enzyme activity at 1 uM after 15 mins relative to control
[27] = molecular target: Hepatocyte growth factor receptor (Homo sapiens) (UniProt P08581); assay: Inhibition of human recombinant c-Met kinase expressed insect cells using Ulight-CAGAGAIETDKEYYTVKD substrate assessed as remaining enzyme activity at 1 uM after 60 mins relative to control
[28] = molecular target: Ephrin type-A receptor 3 (Homo sapiens) (UniProt P29320); assay: Inhibition of human recombinant EphA3 kinase using Ulight-TK peptide substrate assessed as remaining enzyme activity at 1 uM after 60 mins relative to control
Danio rerio [29] = species on record: Danio rerio; assay: Toxicity in zebrafish embryo assessed as crooked tails at 5 to 10 uM after 24 hrs; format: organism-based; conditions: in vivo
[30] = Toxicity in zebrafish embryo assessed as lethality at 20 to 30 uM after 24 hrs; format: organism-based, Danio rerio; conditions: in vivo, read-out: Activity; outline: as §2
[31] = molecular target: Glycogen synthase kinase-3 beta (Homo sapiens) (UniProt P49841); assay: Inhibition of human recombinant GSK3beta using CFFKNIVTPRTPPPSQGK-amide substrate after 90 mins incubation by LANCE method

T1 sequence (Q5S007 whole entry): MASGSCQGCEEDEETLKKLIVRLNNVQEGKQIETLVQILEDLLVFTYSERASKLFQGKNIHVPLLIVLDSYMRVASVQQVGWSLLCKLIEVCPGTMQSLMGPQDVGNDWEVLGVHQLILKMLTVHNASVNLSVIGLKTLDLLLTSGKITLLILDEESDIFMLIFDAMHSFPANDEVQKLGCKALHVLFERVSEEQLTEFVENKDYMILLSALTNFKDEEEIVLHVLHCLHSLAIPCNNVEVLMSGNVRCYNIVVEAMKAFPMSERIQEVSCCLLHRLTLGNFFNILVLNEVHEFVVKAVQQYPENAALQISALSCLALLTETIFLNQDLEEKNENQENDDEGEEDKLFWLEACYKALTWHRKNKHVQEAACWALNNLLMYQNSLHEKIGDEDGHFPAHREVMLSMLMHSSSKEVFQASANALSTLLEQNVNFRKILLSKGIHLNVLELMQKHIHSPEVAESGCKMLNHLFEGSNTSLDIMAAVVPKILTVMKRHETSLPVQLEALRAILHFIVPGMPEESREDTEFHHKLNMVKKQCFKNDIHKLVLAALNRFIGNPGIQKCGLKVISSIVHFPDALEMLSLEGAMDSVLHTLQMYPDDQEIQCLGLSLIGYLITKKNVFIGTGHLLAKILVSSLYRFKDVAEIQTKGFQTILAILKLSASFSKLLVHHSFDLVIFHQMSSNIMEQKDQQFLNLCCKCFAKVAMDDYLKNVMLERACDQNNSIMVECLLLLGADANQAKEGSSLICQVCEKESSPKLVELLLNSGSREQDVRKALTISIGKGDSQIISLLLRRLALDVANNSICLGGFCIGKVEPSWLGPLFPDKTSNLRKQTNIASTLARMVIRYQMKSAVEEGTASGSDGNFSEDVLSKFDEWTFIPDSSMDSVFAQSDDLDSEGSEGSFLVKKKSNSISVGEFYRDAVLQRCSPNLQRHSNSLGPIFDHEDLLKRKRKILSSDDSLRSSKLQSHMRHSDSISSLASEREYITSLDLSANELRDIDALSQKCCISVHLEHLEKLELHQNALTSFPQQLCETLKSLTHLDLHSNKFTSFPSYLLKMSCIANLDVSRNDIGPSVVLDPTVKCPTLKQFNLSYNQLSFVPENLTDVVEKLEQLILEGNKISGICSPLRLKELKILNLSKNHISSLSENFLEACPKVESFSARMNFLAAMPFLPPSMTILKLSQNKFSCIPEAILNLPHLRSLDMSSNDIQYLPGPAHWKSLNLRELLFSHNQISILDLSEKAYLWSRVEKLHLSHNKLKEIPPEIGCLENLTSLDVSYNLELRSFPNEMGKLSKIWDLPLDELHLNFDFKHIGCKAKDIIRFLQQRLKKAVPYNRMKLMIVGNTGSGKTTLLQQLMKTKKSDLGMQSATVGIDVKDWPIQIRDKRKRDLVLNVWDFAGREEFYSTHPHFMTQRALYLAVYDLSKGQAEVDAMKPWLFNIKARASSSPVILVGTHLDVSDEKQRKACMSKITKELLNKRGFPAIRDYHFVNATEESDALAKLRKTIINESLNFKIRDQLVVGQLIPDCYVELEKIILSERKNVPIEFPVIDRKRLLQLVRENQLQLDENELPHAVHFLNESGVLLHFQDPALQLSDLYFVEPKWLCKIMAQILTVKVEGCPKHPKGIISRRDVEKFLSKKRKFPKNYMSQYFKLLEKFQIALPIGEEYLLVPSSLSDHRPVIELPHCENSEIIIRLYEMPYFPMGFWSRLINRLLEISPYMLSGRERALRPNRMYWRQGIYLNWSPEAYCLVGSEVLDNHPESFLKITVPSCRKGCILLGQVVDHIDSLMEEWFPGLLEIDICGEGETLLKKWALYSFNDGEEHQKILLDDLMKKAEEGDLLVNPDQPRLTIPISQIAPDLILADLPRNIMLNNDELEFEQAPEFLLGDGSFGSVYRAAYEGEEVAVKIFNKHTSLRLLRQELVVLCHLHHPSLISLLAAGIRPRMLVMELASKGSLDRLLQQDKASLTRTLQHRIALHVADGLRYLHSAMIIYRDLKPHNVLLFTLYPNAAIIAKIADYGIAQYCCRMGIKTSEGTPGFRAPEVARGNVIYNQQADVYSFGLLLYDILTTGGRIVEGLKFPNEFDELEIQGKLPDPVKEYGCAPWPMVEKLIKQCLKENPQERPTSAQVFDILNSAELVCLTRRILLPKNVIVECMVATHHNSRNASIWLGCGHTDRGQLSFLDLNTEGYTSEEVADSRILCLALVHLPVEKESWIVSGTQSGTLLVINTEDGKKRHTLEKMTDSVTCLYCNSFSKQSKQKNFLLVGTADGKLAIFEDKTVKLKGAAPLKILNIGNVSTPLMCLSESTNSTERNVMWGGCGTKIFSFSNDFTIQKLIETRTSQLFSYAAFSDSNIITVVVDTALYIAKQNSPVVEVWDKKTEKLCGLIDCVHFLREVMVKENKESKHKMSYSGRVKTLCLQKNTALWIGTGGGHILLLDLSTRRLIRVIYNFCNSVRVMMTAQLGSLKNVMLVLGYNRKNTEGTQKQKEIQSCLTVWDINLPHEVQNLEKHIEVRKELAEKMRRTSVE
Chain of MAP kinase-interacting serine/threonine-protein kinase 2 (Homo sapiens) (Q9HBH9 whole entry, looked up): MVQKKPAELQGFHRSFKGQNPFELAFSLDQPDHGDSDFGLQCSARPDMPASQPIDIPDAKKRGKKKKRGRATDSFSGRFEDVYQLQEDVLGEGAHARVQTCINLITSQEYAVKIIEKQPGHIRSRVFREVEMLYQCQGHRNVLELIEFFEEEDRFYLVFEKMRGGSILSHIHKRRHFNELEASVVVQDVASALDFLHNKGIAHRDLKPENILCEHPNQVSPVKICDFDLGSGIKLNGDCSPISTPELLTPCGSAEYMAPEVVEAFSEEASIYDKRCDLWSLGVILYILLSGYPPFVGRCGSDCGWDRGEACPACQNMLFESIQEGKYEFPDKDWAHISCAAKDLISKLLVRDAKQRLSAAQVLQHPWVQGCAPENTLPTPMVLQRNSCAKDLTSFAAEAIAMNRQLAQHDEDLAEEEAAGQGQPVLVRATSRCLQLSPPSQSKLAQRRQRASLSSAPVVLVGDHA
Chain of Insulin receptor (Homo sapiens) (P06213 28-758 limits assumed): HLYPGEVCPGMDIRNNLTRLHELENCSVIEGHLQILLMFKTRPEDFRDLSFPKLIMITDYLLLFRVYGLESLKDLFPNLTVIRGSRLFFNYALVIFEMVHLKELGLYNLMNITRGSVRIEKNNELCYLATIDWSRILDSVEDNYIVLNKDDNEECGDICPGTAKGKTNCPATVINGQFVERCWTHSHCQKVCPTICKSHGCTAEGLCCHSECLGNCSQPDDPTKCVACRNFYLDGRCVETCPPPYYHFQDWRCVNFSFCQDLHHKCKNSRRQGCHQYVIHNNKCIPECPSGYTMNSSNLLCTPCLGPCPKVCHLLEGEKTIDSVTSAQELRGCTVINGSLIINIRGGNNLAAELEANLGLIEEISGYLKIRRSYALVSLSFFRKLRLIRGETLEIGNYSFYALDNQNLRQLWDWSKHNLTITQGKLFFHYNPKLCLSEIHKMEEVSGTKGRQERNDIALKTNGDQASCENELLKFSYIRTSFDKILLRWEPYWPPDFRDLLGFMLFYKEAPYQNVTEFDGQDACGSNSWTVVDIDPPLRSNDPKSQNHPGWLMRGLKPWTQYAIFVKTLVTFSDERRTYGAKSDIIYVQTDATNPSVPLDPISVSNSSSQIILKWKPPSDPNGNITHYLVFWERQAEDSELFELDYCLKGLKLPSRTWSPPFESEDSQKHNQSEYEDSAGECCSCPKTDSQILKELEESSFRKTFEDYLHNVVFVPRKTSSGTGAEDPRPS
Chain of Insulin receptor (Homo sapiens) (P06213 763-1382 limits assumed): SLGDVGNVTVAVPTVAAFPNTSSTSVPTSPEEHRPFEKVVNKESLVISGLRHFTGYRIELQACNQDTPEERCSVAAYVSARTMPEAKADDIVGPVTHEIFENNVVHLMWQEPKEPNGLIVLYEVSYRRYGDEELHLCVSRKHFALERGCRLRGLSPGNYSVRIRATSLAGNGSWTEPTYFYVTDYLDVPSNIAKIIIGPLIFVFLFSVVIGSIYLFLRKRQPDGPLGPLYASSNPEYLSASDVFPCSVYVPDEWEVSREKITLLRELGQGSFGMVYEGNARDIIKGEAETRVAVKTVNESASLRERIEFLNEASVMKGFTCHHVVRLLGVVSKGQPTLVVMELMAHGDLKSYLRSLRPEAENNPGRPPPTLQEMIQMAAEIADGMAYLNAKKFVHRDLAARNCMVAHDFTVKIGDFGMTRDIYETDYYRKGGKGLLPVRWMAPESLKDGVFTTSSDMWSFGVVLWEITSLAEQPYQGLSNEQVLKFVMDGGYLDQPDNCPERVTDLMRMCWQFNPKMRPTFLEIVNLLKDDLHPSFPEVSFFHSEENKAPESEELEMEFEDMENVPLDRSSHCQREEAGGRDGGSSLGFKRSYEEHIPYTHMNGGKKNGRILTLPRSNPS
Chain of RAC-alpha serine/threonine-protein kinase (Homo sapiens) (P31749 whole entry): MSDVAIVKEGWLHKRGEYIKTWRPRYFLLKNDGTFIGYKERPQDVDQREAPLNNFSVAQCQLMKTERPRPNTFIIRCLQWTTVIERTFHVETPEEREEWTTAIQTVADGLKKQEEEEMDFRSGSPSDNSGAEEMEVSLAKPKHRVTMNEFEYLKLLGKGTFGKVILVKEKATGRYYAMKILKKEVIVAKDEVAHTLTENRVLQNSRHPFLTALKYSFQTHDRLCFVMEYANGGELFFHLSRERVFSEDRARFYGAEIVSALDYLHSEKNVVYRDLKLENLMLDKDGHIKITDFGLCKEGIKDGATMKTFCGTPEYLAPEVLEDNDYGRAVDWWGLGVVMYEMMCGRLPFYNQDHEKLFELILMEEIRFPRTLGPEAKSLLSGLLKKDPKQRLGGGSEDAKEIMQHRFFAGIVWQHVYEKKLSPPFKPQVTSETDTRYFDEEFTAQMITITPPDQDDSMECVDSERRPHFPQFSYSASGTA

Activity [1]: 16%
Activity [2]: 27%
IC50 [3]: 10000 nM
SMILES: O=C1Nc2ccc(Cl)cc2/C1=C\c1ccccc1

Activity [1]: 24%
Activity [2]: 26%
SMILES: COc1cc(/C=C2/C(=O)Nc3ccc(Cl)cc32)ccc1OCCN(C)C

IC50 [3]: 31 nM
SMILES: COc1ccc2c(c1)/C(=C\c1cc(Br)c(O)c(Br)c1)C(=O)N2

IC50 [3]: 1500 nM
SMILES: COc1c(C)cc(/C=C2/C(=O)Nc3ccc(Cl)cc32)cc1C

Activity [1]: 8%
Activity [2]: 12%
IC50 [3]: 12000 nM
SMILES: O=C1Nc2ccc(Cl)cc2/C1=C\c1ccc(O)cc1

The remaining lines, values behind:

SMILES: CN(C)CCOc1ccc(/C=C2/C(=O)Nc3ccc(Cl)cc32)cc1
Activity [1]: 3%
Activity [2]: 22%
IC50 [3]: 466 nM

SMILES: O=C1Nc2ccc(Cl)cc2/C1=C/c1cc(Br)c(O)c(Br)c1
Activity [4]: 90%
Activity [5]: 104%
Activity [6]: 97%
Activity [7]: 102%
Activity [8]: 83%
Activity [9]: 89%
Activity [10]: 103%
Activity [11]: 99%
Activity [12]: 83%
Activity [13]: 80%
Activity [14]: 92%
Activity [15]: 100%
Activity [16]: 101%
Activity [17]: 85%
Activity [18]: 91%
mortality at 120 h, 30 µM [19]: 40%
Activity (Danio rerio [20]): Non-toxic
Activity [21]: 77%
Activity [22]: 87%
Activity [23]: 90%
Activity [24]: 95%
Activity [25]: 81%
Activity [26]: 87%
Activity [27]: 69%
Activity [28]: 101%

SMILES: O=C1Nc2ccc(Cl)cc2/C1=C\c1ccc(O)c(Br)c1
Activity (Danio rerio [29]): Toxic
mortality at 24 h, up to 30 µM [30]: > 80%
inhibition [31]: 19%

SMILES: COc1cc(OCCN(C)C)ccc1/C=C1/C(=O)Nc2ccc(Cl)cc21
Activity [1]: 29%
Activity [2]: 62%

SMILES: COc1cc(/C=C2/C(=O)Nc3ccc(Cl)cc32)ccc1N1CCOCC1
Activity [1]: 33%
Activity [2]: 22%

SMILES: CN[C@@H]1C[C@H]2O[C@@](C)([C@@H]1OC)n1c3ccccc3c3c4c(c5c6ccccc6n2c5c31)C(=O)NC4
Activity [1]: 2%
Activity [2]: 5%

SMILES: COc1cc(/C=C2/C(=O)Nc3ccc(Cl)cc32)ccc1OCCN1CCOCC1
Activity [1]: 9%
Activity [2]: 8%
IC50 [3]: 163 nM

SMILES: COc1cc(C(=O)N2CCC(N3CCN(C)CC3)CC2)ccc1Nc1ncc2c(n1)N(C)c1ccccc1C(=O)N2C
Activity [1]: 5%
Activity [2]: 13%

SMILES: O=C1Nc2ccc(Cl)cc2/C1=C\c1ccc(OCCN2CCOCC2)cc1
Activity [1]: 15%
Activity [2]: 37%
IC50 [3]: 205 nM
